Data reported in PMC2659760 (The Journal of organic chemistry, 2009).
“Also recorded” adds a separate entry of the source. Where two headings read alike, the source gives them in different places. One block for each molecule: values may come before it.

What was measured:
[1] = biological target: T1, porcine kidney diamine oxidase (pkDAO) (Sus scrofa, UniProt Q9TRC7); experiment: Selectivity: initial oxidation velocity with pkDAO; format: biochemical; settings: for V0: 37 °C, 250 nm
T1 sequence (Q9TRC7 25-755): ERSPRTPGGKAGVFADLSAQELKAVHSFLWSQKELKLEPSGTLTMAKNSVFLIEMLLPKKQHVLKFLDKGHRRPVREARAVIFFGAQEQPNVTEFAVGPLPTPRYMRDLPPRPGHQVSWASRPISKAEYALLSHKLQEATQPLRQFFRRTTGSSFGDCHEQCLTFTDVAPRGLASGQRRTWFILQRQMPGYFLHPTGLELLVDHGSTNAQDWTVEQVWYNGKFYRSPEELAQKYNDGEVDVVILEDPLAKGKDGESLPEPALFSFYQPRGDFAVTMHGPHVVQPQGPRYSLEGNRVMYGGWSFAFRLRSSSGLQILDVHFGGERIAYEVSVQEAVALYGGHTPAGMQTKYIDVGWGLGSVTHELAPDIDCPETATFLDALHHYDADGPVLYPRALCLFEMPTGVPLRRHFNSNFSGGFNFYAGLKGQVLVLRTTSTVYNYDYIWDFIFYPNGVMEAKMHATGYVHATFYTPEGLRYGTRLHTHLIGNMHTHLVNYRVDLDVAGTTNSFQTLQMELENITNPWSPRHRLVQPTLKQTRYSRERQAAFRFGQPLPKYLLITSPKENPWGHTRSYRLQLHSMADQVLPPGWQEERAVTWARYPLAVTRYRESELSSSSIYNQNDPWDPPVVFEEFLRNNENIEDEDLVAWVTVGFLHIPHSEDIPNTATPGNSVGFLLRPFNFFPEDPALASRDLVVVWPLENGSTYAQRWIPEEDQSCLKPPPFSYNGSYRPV
In short: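 Porcine kidney DAO (from 10 mg/mL stock) in 0.1 M pH 7.2 phosphate buffer, equilibrated at 37 °C. Test amine (final 20 µM) or p-xylylenediamine (final 1.5 mM) was added. Absorbance at 250 nm was read for 30 s at 37 °C. Rates were computed using a literature extinction coefficient for p-(aminomethyl)benzaldehyde.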

[2] = biological target: Arthrobacter globiformis amine oxidase (AGAO) (Arthrobacter globiformis, UniProt P46881); experiment: Selectivity: initial oxidation velocity with AGAO; format: biochemical; settings: for V0: 30 °C, 250 nm
In short: (§1)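 Purified enzyme was diluted into 20 µM fluorogenic amine substrate in 0.1 M pH 7.2 phosphate buffer, or into 5 mM benzylamine in 50 mM pH 7.2 phosphate buffer, at 30 °C. Absorbance at 250 nm was followed for 30 s. Slopes were converted to nM s−1 using extinction coefficients of the aldehyde products at 250 nm.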

BPAO [3] = biological target: T2, BPAO (Bos taurus, UniProt Q29437); experiment: Selectivity: initial oxidation velocity with BPAO; format: biochemical, bovine; settings: for V0: 30 °C, 250 nm
T2 sequence (Q29437 17-762): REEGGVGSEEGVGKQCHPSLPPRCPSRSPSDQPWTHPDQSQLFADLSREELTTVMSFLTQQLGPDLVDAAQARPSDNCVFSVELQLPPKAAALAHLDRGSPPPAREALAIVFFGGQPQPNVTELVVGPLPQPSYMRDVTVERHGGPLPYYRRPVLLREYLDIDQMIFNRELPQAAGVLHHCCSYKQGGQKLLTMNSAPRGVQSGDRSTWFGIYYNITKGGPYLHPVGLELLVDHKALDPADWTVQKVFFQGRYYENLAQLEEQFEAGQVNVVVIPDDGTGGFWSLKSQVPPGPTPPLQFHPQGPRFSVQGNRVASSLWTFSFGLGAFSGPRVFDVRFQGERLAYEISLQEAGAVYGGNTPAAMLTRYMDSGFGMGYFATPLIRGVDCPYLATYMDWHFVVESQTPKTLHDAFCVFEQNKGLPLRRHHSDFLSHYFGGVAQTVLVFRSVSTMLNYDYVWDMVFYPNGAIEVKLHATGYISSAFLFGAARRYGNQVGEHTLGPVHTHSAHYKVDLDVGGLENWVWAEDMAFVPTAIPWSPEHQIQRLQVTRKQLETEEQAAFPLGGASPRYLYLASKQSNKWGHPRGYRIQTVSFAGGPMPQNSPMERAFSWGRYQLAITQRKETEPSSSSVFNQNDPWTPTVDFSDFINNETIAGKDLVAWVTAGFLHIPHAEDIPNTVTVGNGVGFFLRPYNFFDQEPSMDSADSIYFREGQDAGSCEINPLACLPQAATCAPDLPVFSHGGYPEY
In short: as §1

[4] = biological target: T3, Pichia pastoris lysyl oxidase (PPLO) (Komagataella pastoris, UniProt Q96X16); experiment: Selectivity: initial oxidation velocity with PPLO; format: biochemical; settings: for V0: 30 °C, 250 nm
T3 sequence (Q96X16 19-787): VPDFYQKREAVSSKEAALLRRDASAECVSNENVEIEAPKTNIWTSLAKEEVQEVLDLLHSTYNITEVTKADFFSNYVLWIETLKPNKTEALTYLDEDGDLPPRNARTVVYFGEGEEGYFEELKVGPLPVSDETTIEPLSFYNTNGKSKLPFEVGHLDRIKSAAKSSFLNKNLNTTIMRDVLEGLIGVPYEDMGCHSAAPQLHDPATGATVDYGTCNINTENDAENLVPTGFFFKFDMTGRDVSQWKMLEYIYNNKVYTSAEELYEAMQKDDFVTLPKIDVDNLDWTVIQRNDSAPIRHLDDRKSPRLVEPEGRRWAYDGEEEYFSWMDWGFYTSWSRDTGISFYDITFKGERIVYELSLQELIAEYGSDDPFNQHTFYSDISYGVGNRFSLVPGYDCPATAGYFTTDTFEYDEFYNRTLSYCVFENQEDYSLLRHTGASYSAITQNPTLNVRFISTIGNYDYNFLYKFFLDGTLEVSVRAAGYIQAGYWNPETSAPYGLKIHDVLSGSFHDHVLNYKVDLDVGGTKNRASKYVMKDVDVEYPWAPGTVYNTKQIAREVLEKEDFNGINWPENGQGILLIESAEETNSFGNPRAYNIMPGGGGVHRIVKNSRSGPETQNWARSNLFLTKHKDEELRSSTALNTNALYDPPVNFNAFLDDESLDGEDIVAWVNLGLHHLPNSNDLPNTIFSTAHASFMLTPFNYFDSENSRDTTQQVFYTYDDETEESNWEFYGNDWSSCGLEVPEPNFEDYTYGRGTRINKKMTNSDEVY
In short: as §1

[5] = biological target: T4, bovine plasma amine oxidase (BPAO) (Bos taurus, UniProt Q29437); experiment: Substrate activity with BPAO; format: biochemical; settings: kcat/Km relative to BA = 1
T4 sequence (Q29437 17-762): T2 sequence (Q29437 17-762)

[6] = test system: rat liver monoamine oxidase (MAO-B); experiment: Selectivity: initial oxidation velocity with rat liver MAO-B; format: biochemical; settings: for V0: 30 °C, 250 nm, rat liver mitochondria
In short: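 MAO-B source: isolated rat liver mitochondria, protein by biuret (BSA standard). Thawed suspension in mannitol/sucrose/MOPS pH 7.4 diluted with 0.1 M pH 7.2 phosphate containing 0.25% Triton X-100, warmed to 30 °C. Aliquot added to 20 µM test amine (0.1 M phosphate) or 5 mM benzylamine (50 mM phosphate). A250 followed 30 s at 30 °C; rates via extinction coefficients.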

BPAO [7] = biological target: T2, BPAO; experiment: Inhibition of BPAO evaluated with the new fluorometric assay; format: biochemical, bovine
In short: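 BPAO (50 nM) in 0.1 M pH 7.2 phosphate buffer, held 5 min at 2 °C, then given test inhibitor (final 1–10 µM; repeat at 30 °C with 0.125–2 µM). Aliquots taken over time and assayed at 30 °C: 10 µM fluorogenic amine substrate, emission 453 nm (λex 350 nm), 30 s. Residual activity relative to an inhibitor-free control; t1/2 per concentration fed Kitz–Wilson plot.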

BPAO [8] = biological target: T2, BPAO; settings: ref 8d, cited from earlier work
Solubility = format: physicochemical
[9] = 12 20 µM in 0.1 M pH 7.2 phosphate buffer
[10] = BA 5 mM in 50 mM pH 7.2 phosphate buffer

V0 ([1]; PXDA 1.5 mM in 0.1 M pH 7.2 phosphate buffer): 51.8 nM/s
SMILES: NCc1ccc(CN)cc1 [PXDA, p-xylylenediamine, reference compound]

SMILES: C[N+](C)(C)CCOc1ccc2cc(CN)ccc2c1.Cl.[Cl-] [compound 12, (2-(6-(Aminomethyl)naphthalen-2-yloxy)ethyl)trimethylammonium chloride hydrochloride]
substrate activity with pkDAO (in words) [1]: no significant substrate activity
V0 [1, 9]: 1.0 nM/s
substrate activity with pkDAO (in words) ([1]; listed as ANETA): not a substrate
substrate activity with AGAO (in words) [2]: no significant substrate activity
V0 [2, 9]: 1.3 nM/s
substrate activity with BPAO (in words) (BPAO [3]): metabolized quickly
V0 (BPAO [3]; [9]): 62.3 nM/s
substrate activity with BPAO (in words) (BPAO [3]; listed as ANETA): good substrate
V0 [4, 9]: 24.8 nM/s
substrate activity with PPLO (in words) ([4]; compared with BPAO): comparable rate
relative activity ([5]; fluorescence spectrophotometry): 5.4×10^3
substrate activity with MAO-B (in words) [6]: no significant substrate activity
V0 [6, 9]: 0.6 nM/s
substrate activity with MAO-B (in words) ([6]; listed as ANETA): not a substrate

relative activity ([5]; fluorescence spectrophotometry): 2.9×10^2
SMILES: Cl.Cl.NCCOc1ccc2cc(CN)ccc2c1 [compound 9, 2-(6-(Aminomethyl)naphthalen-2-yloxy)ethylamine dihydrochloride]

SMILES: C=C=CCN [compound 29, 1-Amino-2,3-butadiene]
slope of the Kitz and Wilson plot (BPAO [7]; inactivation at 2 °C, BPAO 50 nM): 10.8
IC50 (BPAO [7]; read-out: 5 min IC50, 30 °C): 0.25 µM
IC50 (BPAO [7]; read-out: 10 min IC50, 30 °C): 0.125 µM
slope of the Kitz and Wilson plot (BPAO [8]; BA assay, 2 °C): 10.2
IC50 (BPAO [8]; read-out: 5 min IC50, BA assay with 1 µM BPAO, previous estimation): 1.25 µM

relative activity ([5]; UV-vis spectrophotometry): 2.2
relative activity ([5]; fluorescence spectrophotometry): 2.2
SMILES: COc1ccc2cc(CN)ccc2c1.Cl [compound 1, 6-Methoxy-2-naphthalenemethaneamine hydrochloride]
solubility (in words) (Solubility): poor solubility; also recorded: poorly soluble

relative activity ([5]; fluorescence spectrophotometry): 3.1×10^3
SMILES: CN(C)CCOc1ccc2cc(CN)ccc2c1.Cl.Cl [compound 11, (2-(6-(Aminomethyl)naphthalen-2-yloxy)ethyl)dimethylamine dihydrochloride]

relative activity ([5]; fluorescence spectrophotometry): 1.5×10^3
SMILES: CNCCOc1ccc2cc(CN)ccc2c1.Cl.Cl [compound 10, (2-(6-(Aminomethyl)naphthalen-2-yloxy)ethyl)methylamine dihydrochloride]

SMILES: NCc1ccccc1 [BA, benzylamine, reference compound]
V0 [2, 10]: 54.7 nM/s
V0 (BPAO [3]; [10]): 82.8 nM/s
V0 [4, 10]: 67.2 nM/s
relative activity ([5]; UV-vis spectrophotometry): 1
V0 [6, 10]: 103.1 nM/s
